Key:
[1] = molecular target: T1, Disintegrin and metalloproteinase domain-containing protein 17 (Homo sapiens, UniProt P78536); assay: Inhibition of recombinant human ADAM-17 using Mca-Lys-Pro-Leu-Gly-Leu-Dap(Dnp)-Ala-Arg-NH2 as substrate incubated for 30 mins measured every 15 secs for 20 mins by fluorimetric assay
Procedure, shortened: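 Enzyme at 5 nM final was preincubated with inhibitor for 30 min at 37 °C in Tris 25 mM pH 9, ZnCl2 25 µM, 0.005% Brij-35. Substrate was at 2 µM final. Fluorescence increase (ex 325/em 400 nm) gave initial rates, in duplicate. IC50 was derived from vi/vo = 1/(1+[I]/IC50).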

[2] = Cytotoxicity against human A2774 cells assessed as cell viability at 0.01 to 10 uM after 24 to 72 hrs by MTT assay; assay type: cell-based; conditions: a2774, 10 µM
SK-OV-3 = assay: Cytotoxicity against human SKOV3 cells transfected with luciferase gene assessed as cell viability at 0.01 to 10 uM after 24 to 72 hrs by MTT assay; assay type: cell-based; conditions: sk-ov-3, 10 µM
[3] = molecular target: T1, Disintegrin and metalloproteinase domain-containing protein 17; assay: Inhibition of ADAM-17 in human SKOV3 cells transfected with luciferase gene assessed as inhibition of EGF-induced sALCAM release incubated for 30 mins prior to EGF induction measured after 18 hrs by ELISA; assay type: cell-based, SK-OV-3
[4] = molecular target: T2, Disintegrin and metalloproteinase domain-containing protein 10 (Homo sapiens, UniProt O14672); assay: Inhibition of recombinant human ADAM-10 using Mca-Lys-Pro-Leu-Gly-Leu-Dap(Dnp)-Ala-Arg-NH2 as substrate incubated for 1 hr measured every 15 secs for 20 mins by fluorimetric assay
T2 sequence (O14672 whole entry): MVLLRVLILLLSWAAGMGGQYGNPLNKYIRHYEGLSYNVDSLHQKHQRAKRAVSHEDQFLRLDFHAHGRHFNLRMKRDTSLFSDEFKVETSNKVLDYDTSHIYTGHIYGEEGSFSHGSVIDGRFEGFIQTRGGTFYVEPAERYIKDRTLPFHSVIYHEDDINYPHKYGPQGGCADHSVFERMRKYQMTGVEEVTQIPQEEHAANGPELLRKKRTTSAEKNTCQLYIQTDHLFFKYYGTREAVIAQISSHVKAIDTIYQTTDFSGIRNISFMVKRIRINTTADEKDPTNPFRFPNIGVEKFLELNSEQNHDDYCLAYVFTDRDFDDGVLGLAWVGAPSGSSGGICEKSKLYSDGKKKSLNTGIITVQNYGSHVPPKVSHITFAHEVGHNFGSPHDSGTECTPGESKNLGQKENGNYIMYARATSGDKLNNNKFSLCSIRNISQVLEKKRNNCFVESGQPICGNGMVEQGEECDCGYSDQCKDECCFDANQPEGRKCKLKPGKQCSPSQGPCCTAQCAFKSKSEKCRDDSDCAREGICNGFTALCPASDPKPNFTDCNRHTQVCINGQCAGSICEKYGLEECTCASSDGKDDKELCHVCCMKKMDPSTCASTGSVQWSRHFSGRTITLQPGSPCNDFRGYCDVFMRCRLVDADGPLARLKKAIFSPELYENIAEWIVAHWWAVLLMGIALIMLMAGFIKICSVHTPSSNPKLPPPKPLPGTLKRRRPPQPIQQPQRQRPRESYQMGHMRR
Procedure, shortened: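 Enzyme at 20 nM final was preincubated with inhibitor for 1 h at 37 °C in pH 9 buffer (Tris 25 mM, ZnCl2 25 µM, 0.005% Brij-35). Substrate was at 10 µM final. Fluorescence (ex 325/em 400 nm) was followed for initial velocity, in duplicate. IC50 was calculated with vi/vo = 1/(1+[I]/IC50).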

[5] = molecular target: T1, Disintegrin and metalloproteinase domain-containing protein 17; assay: Inhibition of ADAM-17 in human SKOV3 cells transfected with luciferase gene assessed as inhibition of pervanadate-induced sALCAM release incubated for 30 mins prior to pervanadate induction measured after 90 mins by ELISA; assay type: cell-based, SK-OV-3
[6] = molecular target: T1, Disintegrin and metalloproteinase domain-containing protein 17; assay: Inhibition of ADAM-17 in human A2774 cells assessed as inhibition of pervanadate-induced sALCAM release incubated for 30 mins prior to pervanadate induction measured after 90 mins by ELISA; assay type: cell-based
A2780 = assay: Cytotoxicity against human A2780 cells assessed as cell viability at 0.01 to 10 uM after 24 to 72 hrs by MTT assay; assay type: cell-based; conditions: a2780, 10 µM
[7] = molecular target: T1, Disintegrin and metalloproteinase domain-containing protein 17; assay: Inhibition of ADAM-17 in human A2774 cells assessed as inhibition of EGF-induced sALCAM release incubated for 30 mins prior to EGF induction measured after 18 hrs by ELISA; assay type: cell-based
[8] = molecular target: T1, Disintegrin and metalloproteinase domain-containing protein 17; assay: Inhibition of ADAM-17 in human A2780 cells assessed as inhibition of EGF-induced sALCAM release incubated for 30 mins prior to EGF induction measured after 18 hrs by ELISA; assay type: cell-based
[9] = molecular target: T1, Disintegrin and metalloproteinase domain-containing protein 17; assay: Inhibition of ADAM-17 in human A2780 cells assessed as inhibition of pervanadate-induced sALCAM release incubated for 30 mins prior to pervanadate induction measured after 90 mins by ELISA; assay type: cell-based
[10] = molecular target: Matrix metalloproteinase-9 (Homo sapiens, UniProt P14780); assay: Inhibition of recombinant human MMP-9 using Mca-Lys-Pro-Leu-Gly-Leu-Dap(Dnp)-Ala-Arg-NH2 as substrate incubated for 4 hrs measured every 15 secs for 20 mins by fluorimetric assay
Sequence of Matrix metalloproteinase-9 (P14780 whole entry): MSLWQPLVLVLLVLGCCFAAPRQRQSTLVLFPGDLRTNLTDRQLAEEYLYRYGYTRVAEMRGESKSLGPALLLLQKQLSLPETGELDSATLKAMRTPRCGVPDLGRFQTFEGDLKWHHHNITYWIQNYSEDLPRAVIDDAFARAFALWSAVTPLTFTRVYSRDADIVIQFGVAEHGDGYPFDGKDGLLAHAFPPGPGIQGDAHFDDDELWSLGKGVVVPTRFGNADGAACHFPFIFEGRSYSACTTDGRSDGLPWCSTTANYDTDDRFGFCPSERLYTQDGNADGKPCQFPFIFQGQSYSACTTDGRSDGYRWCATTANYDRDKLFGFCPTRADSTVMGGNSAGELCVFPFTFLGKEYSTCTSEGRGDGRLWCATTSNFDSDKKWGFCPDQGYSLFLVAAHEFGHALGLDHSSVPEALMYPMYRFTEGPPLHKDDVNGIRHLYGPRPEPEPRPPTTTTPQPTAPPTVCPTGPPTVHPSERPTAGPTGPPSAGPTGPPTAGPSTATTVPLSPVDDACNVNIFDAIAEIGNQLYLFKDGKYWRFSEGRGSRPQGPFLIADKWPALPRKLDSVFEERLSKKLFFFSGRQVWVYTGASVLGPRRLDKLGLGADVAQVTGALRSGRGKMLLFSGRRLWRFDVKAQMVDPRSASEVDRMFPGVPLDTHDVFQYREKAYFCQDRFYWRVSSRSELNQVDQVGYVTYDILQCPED
Procedure, shortened: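 Pro-MMP-9 was activated with 1 mM APMA for 1 h at 37 °C and used at 1.3 nM final. Inhibitor was incubated with enzyme for 4 h at 25 °C in Tris 50 mM pH 7.5, NaCl 150 mM, CaCl2 10 mM, 0.05% Brij-35, 1% DMSO. Substrate was at 2 µM final, ex 325/em 400 nm, in duplicate. IC50 was obtained from vi/vo = 1/(1+[I]/IC50).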

[11] = molecular target: Matrix metalloproteinase-14 (Homo sapiens, UniProt P50281); assay: Inhibition of recombinant human MMP-14 catalytic domain using Mca-Lys-Pro-Leu-Gly-Leu-Dap(Dnp)-Ala-Arg-NH2 as substrate incubated for 4 hrs measured every 15 secs for 20 mins by fluorimetric assay
Procedure, shortened: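 MMP-14 catalytic domain was used at 1.0 nM final with no activation step. It was incubated with inhibitor for 4 h at 25 °C in Tris 50 mM pH 7.5 buffer with NaCl 150 mM, CaCl2 10 mM, 0.05% Brij-35 and 1% DMSO. Substrate was at 2 µM final, ex 325/em 400 nm, duplicate wells. IC50 was fitted by vi/vo = 1/(1+[I]/IC50).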

Interstitial collagenase = molecular target: T3, Interstitial collagenase (Homo sapiens, UniProt P03956); assay: Inhibition of recombinant human MMP-1 using Mca-Lys-Pro-Leu-Gly-Leu-Dap(Dnp)-Ala-Arg-NH2 as substrate incubated for 4 hrs measured every 15 secs for 20 mins by fluorimetric assay
T3 sequence (P03956 whole entry): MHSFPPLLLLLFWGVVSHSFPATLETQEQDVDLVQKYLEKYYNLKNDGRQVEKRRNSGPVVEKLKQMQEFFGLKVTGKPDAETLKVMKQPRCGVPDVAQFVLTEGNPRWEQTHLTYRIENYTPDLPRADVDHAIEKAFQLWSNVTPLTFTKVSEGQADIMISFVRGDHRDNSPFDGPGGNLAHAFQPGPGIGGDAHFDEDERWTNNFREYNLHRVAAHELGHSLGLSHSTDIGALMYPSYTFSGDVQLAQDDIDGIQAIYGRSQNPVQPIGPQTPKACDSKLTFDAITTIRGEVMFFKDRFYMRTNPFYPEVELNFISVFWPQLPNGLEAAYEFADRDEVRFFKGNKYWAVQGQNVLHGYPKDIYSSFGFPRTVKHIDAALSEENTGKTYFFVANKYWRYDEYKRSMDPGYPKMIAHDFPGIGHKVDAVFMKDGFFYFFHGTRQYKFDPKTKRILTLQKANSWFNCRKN
Procedure, shortened: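 Pro-MMP-1 was activated with 2 mM APMA for 2 h at 37 °C. Enzyme (2.0 nM final) was incubated with inhibitor in Tris 50 mM pH 7.5, NaCl 150 mM, CaCl2 10 mM, 0.05% Brij-35, 1% DMSO for 4 h at 25 °C. Substrate was added at 2 µM final. Fluorescence (ex 325/em 400 nm) was read for initial rates, in duplicate. IC50 came from vi/vo = 1/(1+[I]/IC50).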

[12] = molecular target: 72 kDa type IV collagenase (Homo sapiens, UniProt P08253); assay: Inhibition of recombinant human MMP-2 using Mca-Lys-Pro-Leu-Gly-Leu-Dap(Dnp)-Ala-Arg-NH2 as substrate incubated for 4 hrs measured every 15 secs for 20 mins by fluorimetric assay
Sequence of 72 kDa type IV collagenase (P08253 whole entry): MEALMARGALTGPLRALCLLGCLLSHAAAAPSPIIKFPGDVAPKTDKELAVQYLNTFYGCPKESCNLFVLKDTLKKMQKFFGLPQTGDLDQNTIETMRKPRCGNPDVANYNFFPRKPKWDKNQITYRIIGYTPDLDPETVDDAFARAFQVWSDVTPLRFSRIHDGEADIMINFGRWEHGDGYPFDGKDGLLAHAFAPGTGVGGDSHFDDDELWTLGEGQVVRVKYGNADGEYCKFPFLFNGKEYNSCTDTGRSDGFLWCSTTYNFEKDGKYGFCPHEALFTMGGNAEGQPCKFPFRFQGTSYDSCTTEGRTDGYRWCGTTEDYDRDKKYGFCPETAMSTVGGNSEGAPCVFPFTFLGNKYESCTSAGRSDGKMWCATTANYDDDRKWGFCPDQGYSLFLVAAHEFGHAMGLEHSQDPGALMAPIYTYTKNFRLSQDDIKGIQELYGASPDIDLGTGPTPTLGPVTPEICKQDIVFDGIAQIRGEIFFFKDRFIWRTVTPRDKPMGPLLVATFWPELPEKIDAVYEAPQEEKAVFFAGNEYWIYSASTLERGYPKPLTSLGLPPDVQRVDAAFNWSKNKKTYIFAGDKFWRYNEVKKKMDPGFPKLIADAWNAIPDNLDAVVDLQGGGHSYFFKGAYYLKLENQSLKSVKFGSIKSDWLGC
Procedure, shortened: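 Pro-MMP-2 was activated with 2 mM APMA for 1 h at 37 °C and used at 0.56 nM final. It was preincubated with inhibitor for 4 h at 25 °C in Tris 50 mM pH 7.5 buffer containing NaCl, CaCl2, Brij-35 and 1% DMSO. Substrate was at 2 µM final, ex 325/em 400 nm, run in duplicate. IC50 was taken from initial-velocity ratios, vi/vo = 1/(1+[I]/IC50).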

T1 sequence (P78536 whole entry, the tested form may be a part): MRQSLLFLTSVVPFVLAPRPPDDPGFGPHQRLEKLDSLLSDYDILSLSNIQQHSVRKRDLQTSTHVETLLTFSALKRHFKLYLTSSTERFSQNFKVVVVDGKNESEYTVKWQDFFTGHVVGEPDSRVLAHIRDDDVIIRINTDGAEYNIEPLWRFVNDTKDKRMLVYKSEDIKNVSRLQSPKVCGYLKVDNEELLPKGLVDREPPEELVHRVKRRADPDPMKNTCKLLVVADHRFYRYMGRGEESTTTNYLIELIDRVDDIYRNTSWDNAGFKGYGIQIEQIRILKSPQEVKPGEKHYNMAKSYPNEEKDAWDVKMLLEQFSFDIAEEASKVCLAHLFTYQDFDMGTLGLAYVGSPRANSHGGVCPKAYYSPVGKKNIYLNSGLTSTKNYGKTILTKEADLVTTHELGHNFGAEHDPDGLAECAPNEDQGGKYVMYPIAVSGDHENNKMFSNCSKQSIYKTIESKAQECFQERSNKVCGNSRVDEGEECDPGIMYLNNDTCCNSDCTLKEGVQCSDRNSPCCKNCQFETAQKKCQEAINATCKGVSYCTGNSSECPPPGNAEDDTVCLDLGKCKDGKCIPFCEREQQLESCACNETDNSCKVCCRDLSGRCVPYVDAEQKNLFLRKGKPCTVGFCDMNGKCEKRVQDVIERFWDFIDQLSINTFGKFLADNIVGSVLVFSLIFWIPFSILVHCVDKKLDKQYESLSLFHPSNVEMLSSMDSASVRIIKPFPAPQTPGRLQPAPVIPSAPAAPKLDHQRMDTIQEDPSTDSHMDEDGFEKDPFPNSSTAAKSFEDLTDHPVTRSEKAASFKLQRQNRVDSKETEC

| Compound | IC50 [1] | Activity [2] | Activity (SK-OV-3) | IC50 [3] | IC50 [4] | IC50 [5] | IC50 [6] | Activity (A2780) | IC50 [7] | IC50 [8] | IC50 [9] | IC50 [10] | IC50 [11] | IC50 (Interstitial collagenase) | IC50 [12] |
| --- | --- | --- | --- | --- | --- | --- | --- | --- | --- | --- | --- | --- | --- | --- | --- |
| O=C(NCC[C@@H](NS(=O)(=O)c1ccc(OCc2cc(Br)cc(Br)c2)cc1)C(=O)NO)OCc1ccccc1 | 0.043 µM | Non-toxic | Non-toxic | 9.52 µM | 8.2 µM | 2.1 µM | 1.39 µM | Non-toxic | > 10 µM | > 10 µM | 0.825 µM | 11 µM | 104 µM | 400 µM | 4.1 µM |
| O=C(CNS(=O)(=O)c1ccc(OCc2cc(Br)cc(Br)c2)cc1)NO | 0.105 µM | Non-toxic | Non-toxic | > 10 µM | 39 µM | 5.3 µM | > 10 µM | Non-toxic | > 10 µM | > 10 µM | 0.84 µM | 51 µM | 113 µM | > 500 µM | 1.75 µM |

Reference: ChEMBL document CHEMBL2429772, “Selective arylsulfonamide inhibitors of ADAM-17: hit optimization and activity in ovarian cancer cell models” (J Med Chem, 2013)
